From PubChem BioAssay
PDI turbidity – inhibitors of human PDI, primary screen, biochemical, turbidity, single point, plate reader. inhibition, % at 10 µM. Protein disulfide-isomerase (Homo sapiens), P07237. PDI insulin aggregation turbidity, A650, 90 min. 350,000 compounds, 0.052% hits;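 active = mean inhibition across replicates of 30% or more, whatever share of single replicates reach that level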
CAL PDZ FP-1 – untagged CAL PDZ binding inhibitors, primary screen, biochemical, fluorescence polarization, HTS; Golgi-associated PDZ and coiled-coil motif-containing protein (Homo sapiens), Q9HD26; purified CAL PDZ, TMR-peptide fluorescence polarization, 1 h; inhibition, % at 24.9 µM; 300,000 compounds, 0.92% hits;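 active = mean inhibition of at least 30% with at least half of replicates also reaching 30%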;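 also: 0% = DMSO neutral control and 100% = excess unlabeled competitor peptide PRC23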
ERp5 inh – inhibitors of ERp5-driven insulin aggregation, primary screen, biochemical, turbidity, absorbance 650 nm, single point. Protein disulfide-isomerase A6 (Homo sapiens), Q15084. 90 min. inhibition, % at 9.99 µM. 350,000 compounds, 0.05% hits. AID 651711, 2012;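 active = mean replicate inhibition above about 25%, with every replicate also reaching it, limit read from the data, passing the limit was not always enough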
Target sequence (Q15084 whole entry, looked up): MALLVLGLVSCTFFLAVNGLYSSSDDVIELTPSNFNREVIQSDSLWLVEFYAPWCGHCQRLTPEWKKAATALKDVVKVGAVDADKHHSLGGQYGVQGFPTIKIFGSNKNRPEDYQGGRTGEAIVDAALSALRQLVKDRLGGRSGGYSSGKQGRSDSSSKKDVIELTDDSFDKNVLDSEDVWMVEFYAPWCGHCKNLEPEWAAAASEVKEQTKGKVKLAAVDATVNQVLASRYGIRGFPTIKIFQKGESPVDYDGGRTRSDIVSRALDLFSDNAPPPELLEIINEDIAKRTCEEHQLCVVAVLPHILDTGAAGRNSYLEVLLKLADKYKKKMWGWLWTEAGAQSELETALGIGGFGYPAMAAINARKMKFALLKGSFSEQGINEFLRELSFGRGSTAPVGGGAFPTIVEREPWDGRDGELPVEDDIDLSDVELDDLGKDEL
CAL PDZ FP-2 – CAL PDZ peptide-binding inhibitors, primary screen, biochemical, fluorescence polarization, Cer-tagged CAL PDZ, HTS | purified CAL PDZ, TMR-peptide fluorescence polarization, 1 h | 330,000 compounds, 0.02% hits | inhibition, % at 20 µM;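 active = highest replicate inhibition of at least 40%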;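 also: plate controls were DMSO neutral control wells for no effect and unlabeled competitor peptide control wells for full effect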
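material = purified tagged CAL PDZ domain construct (CerCALP) | compound dosing = 20 µM, one dose | times = 1 h at RT | measured by = fluorescence polarization from S- and P-plane intensities, G-factor corrected | read-out = inhibition from polarization loss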
RAD54 inh – inhibitors of human RAD54 branch migration, primary screen, biochemical, fluorescence, single point; 360,000 compounds, 0.14% hits; RAD54 Holliday junction branch migration, FAM/BHQ fluorescence; DNA repair and recombination protein RAD54-like (Homo sapiens), Q92698; inhibition, % at 10.4 µM;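 active = mean normalized replicate activity at least 40 and at least half of replicates scoring 40 or more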;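 also: 0% = median of neutral control wells and 100% = median of positive control wells; inhibitors cause a drop in the FAM fluorescence signal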
RAD52 inh – RAD52 DNA annealing inhibitors, primary screen, biochemical, FRET, single point, set 2. DNA repair protein RAD52 homolog (Homo sapiens), P43351. recombinant RAD52 DNA annealing, FRET fluorescence. inhibition, % at 18.7 µM. 360,000 compounds, 0.46% hits;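 active = every replicate showing at least 50% inhibition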
An asterisk follows results filed as active; i = inactive; . = no result given; ! = not confirmed by another sample. Compounds with a hit are over-represented: about 1% of the library has one in this group of screens.

SMILES	PDI turbidity	CAL PDZ FP-1	ERp5 inh	CAL PDZ FP-2	RAD54 inh	RAD52 inh
CCOC(=O)c1c[nH]c2ccc3ccccc3c2c1=O	12	54*	0	-3	4	-8
COCC(=O)Nc1ccc2c(c1)[C@H]1C[C@@H](CC(=O)N3CCc4ccccc4C3)O[C@H](CO)[C@H]1O2	.	.	-2	.	7	-7
O=C(Nc1c2ccccc2nc2ccccc12)C(Cl)(Cl)Cl	4	-6	.	-1	83*	.
O=C(O)c1cccc(NC(=O)c2ccccc2)c1	5	-1	4	1	-13	5
CCN(C(=O)c1ccc(=O)n(C)n1)c1c(N)n(Cc2ccccc2)c(=O)[nH]c1=O	18	38*	-8	1	-4	-11
C[n+]1cccc2cccc([O-])c21	1	-4	.	1	.	36
C[C@H](NC(=O)[C@H]1N[C@H]2c3ccc(C4=CCCC4)c(=O)n3C[C@H]2[C@@H]1CO)c1ccccc1	.	.	-2	.	-2	-53
COc1ccc(NC(=O)c2cccc(S(=O)(=O)N3CCCC3)c2)cc1OC	-2	77*	1	0	2	-9
O=C(NCCSc1ccccn1)c1ccc(Cl)cc1Cl	-1	33*	1	11	-6	-18
O=C1CSC(=S)N1/N=C/c1cc(Br)c(O)c(Br)c1	3	59*	.	-10	i	.
CCn1c(/C=C/c2ccccc2C)nc2ccccc2c1=O	0	51*	-6	0	-6	0
O=C(C1CCC1)N1CC2(C1)[C@H](c1ccccc1)[C@H](CO)N2Cc1ccc(Cl)cc1	.	.	2	.	.	-7
O=c1c(O[C@H]2O[C@@H](CO)[C@H](O)[C@@H](O)[C@@H]2O)c(-c2ccc(O)cc2)oc2cc(O)cc(O)c12	63*	-6	4	-3	11	4
CO[C@H]1CN(C)C(=O)c2cc(NC(=O)Nc3cccc(Cl)c3)ccc2OC[C@H](C)N(C)C[C@H]1C	.	.	5	.	9	21
Cc1cccc(S(=O)(=O)N2CCCCN3[C@@H](CO)[C@@H](c4ccc(-c5ccccc5)cc4)[C@@H]3C2)c1	.	.	0	.	5	64*
COc1ccc2c3c(n(C)c2c1)[C@@H](CO)N(C)CC31CN(S(=O)(=O)c2cn(C)cn2)C1	.	.	3	.	.	1
COCCNC(=O)/C(C#N)=C/c1c(N2CCN(c3ccccc3)CC2)nc2ccccn2c1=O	6	57*	4	2	-8	-32
OCCNc1ncnc2c1sc1nc(N3CCOCC3)c3c(c12)CCC3	1	-1	4	-4	-12	34
CCOC(=O)C1=C(c2ccccc2)N=c2s/c(=C\c3cccc(O)c3)c(=O)n2C1c1cccs1 (centres undefined)	61*	-5	.	-1	.	.
Cc1ccc2nc3c(cc(C(=O)NCc4ccccc4)c(=N)n3CCCn3ccnc3)c(=O)n2c1	-3	-1	-3	1	27	-256
O=C(c1ccccc1)N1CC(=O)N2[C@H](CO)[C@@H](c3ccc(C#CCC4CCCC4)cc3)[C@@H]2C1	.	.	2	.	.	-17
Cn1c(NCc2ccco2)nc2c1c(=O)n(Cc1ccc(Cl)c(Cl)c1)c(=O)n2C	0	76*	.	-1	-4	.
ON=C1c2cc(OCCN3CCCCC3)ccc2-c2ccc(OCCN3CCCCC3)cc21	-5	0	.	-1	86*	.
Cc1ccc(S(=O)(=O)N[C@H]2C=C[C@@H](CC(=O)N3CCC(Cc4ccccc4)CC3)O[C@H]2CO)cc1	.	.	2	.	-7	-5
C[C@H](O)C#Cc1ccc2c(c1)O[C@H](CN(C)Cc1ccc(-c3ccccc3)cc1)[C@@H](C)CN([C@@H](C)CO)S2(=O)=O	.	.	4	.	-33	6
SMILES	PDI turbidity	CAL PDZ FP-1	ERp5 inh	CAL PDZ FP-2	RAD54 inh	RAD52 inh
Cn1nc(-c2ccc(Cl)cc2)nc2c(=O)n(C)c(=O)nc1-2	.	.	.	.	58*	.
Cn1c(NCc2cccc(Br)c2)nc2ccccc21	0	4	.	-1	-7	.
COc1cccc(CN2C[C@@H]3N[C@H](C2)C3c2ccc(-c3ccc(C#N)cc3)cc2)c1 (some centres undefined)	.	.	0	.	.	71*!
CC(CC(=O)O)CC(=O)Nc1nncs1 (centres undefined)	2	53*	1	1	6	-1
C[C@H](CO)N1C[C@H](C)[C@@H](CN(C)C(=O)c2ccncc2)OCCCC[C@H](C)Oc2ccc(NC(=O)Cc3ccccc3)cc2C1=O	.	.	-1	.	-18	6
COc1ccc(CN(C)C[C@H]2OCCCC[C@@H](C)Oc3ccc(NS(=O)(=O)c4ccc(Cl)cc4)cc3C(=O)N([C@@H](C)CO)C[C@H]2C)cc1	.	.	-7	.	-7	55*
O=C(Nc1ccc(C2=NCCN2)cc1)c1ccc(C(=O)Nc2ccc(C3=NCCN3)cc2)c([N+](=O)[O-])c1	-27	-24	-2	-2	.	104*
Cc1noc(C)c1S(=O)(=O)N1CCN(S(=O)(=O)c2ccccc2C#N)CC1	0	34*	6	-2	-2	-16
COc1ccc(S(=O)(=O)N(C)C[C@H]2Oc3ccc(NC(=O)c4ccncc4)cc3C(=O)N([C@H](C)CO)C[C@H]2C)cc1	.	.	-2	.	-4	-4
COCc1cc(Sc2cccc(Cl)c2Cl)nc(-c2ccccc2)n1	2	36*	.	-1	10	.
CC(=O)c1cccc(NC(=O)c2cc(=O)c3ccccc3o2)c1	12	50*	-7	-1	0	-14
COc1ccc(-c2csc(N(CCCN(C)C)C(=O)c3ccccc3C)n2)cc1	5	.	3	-6	11	48
Cc1cc(N/N=C/c2ccc(N(C)C)cc2)c2ccccc2n1	-3	.	0	0	-7	-207
C[C@@H]1CN([C@H](C)CO)C(=O)c2cc(NC(=O)Nc3ccc(C(F)(F)F)cc3)ccc2O[C@@H](C)CCCCO[C@H]1CN(C)S(=O)(=O)c1ccccc1	.	.	-6	.	-2	-16
CCCN1[C@@H]2c3ccc(C4=CCCC4)c(=O)n3C[C@@H]2[C@@H](CO)[C@@H]1C(=O)NCC	.	.	-2	.	-4	-46
